# Source: ChEMBL document CHEMBL1142995, “Probing the pharmacophore of ginkgolides as glycine receptor antagonists” (J Med Chem, 2007)
# Tests used:
# Assay type in all cases: cell-based
# [1] = molecular target: T1, Glycine receptor subunit alpha-2 (Homo sapiens, UniProt P23416); test: Activity at human alpha-2GlyR expressed in HEK293 cells by FMP assay
# T1 sequence (P23416 whole entry): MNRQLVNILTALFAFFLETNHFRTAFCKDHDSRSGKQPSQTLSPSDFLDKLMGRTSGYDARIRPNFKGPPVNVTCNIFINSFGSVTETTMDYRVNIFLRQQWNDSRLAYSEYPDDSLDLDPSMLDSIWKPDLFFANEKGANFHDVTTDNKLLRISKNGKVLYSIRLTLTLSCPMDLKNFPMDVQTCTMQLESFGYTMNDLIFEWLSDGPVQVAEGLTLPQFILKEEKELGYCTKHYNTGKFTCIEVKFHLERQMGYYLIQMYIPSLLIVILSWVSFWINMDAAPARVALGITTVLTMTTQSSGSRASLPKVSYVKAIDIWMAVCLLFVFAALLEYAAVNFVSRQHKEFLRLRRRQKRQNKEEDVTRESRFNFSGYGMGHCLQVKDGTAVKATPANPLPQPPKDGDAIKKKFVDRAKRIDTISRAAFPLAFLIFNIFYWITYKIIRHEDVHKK
# Method in brief: (§1)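 Stable HEK293 lines (α1: G418; α1β: G418 + hygromycin B; α2: hygromycin B) plated on poly-D-lysine 16-24 h. Loaded with FMP dye in HBSS/20 mM HEPES pH 7.4, antagonist present, 30 min at 37 °C. Fluorescence ex 530/em 560 nm read up to 1 min after glycine: 200 µM (α1, α1β) or 500 µM (α2). Duplicates, ≥3 experiments; IC50 from maximal responses.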
# [2] = molecular target: T2, Glycine receptor subunit alpha-1 (Homo sapiens, UniProt P23415); test: Activity at human alpha1GlyR expressed in HEK293 cells assessed as inhibition of 3000 uM glycine-induced current by whole-cell patch clamp experiment
# T2 sequence (P23415 whole entry): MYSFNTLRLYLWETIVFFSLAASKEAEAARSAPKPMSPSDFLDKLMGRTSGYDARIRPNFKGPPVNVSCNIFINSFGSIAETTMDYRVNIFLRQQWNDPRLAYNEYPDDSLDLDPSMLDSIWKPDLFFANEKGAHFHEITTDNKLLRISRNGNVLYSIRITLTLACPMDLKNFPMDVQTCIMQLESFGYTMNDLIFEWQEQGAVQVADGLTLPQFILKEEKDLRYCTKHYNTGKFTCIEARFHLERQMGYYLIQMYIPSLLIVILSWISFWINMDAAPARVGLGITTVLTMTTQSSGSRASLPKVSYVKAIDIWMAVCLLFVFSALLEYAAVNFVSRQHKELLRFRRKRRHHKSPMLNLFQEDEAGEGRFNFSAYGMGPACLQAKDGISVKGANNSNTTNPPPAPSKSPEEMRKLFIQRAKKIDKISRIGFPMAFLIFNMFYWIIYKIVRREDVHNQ
# Method in brief: (§2)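 α1 GlyR-HEK293 cells, whole-cell patch clamp. Antagonist co-applied with 30 or 3000 µM glycine by gravity perfusion. Peak current normalised to that glycine concentration alone and fitted to Hill equation for IC50 and slope. Mean with 95% CI, 5 cells per glycine concentration.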
# [3] = molecular target: T2, Glycine receptor subunit alpha-1; test: Activity at human alpha-1GlyR expressed in HEK293 cells by FMP assay; method in brief: as §1
# [4] = molecular target: T2, Glycine receptor subunit alpha-1; test: Activity at human alpha-1GlyR expressed in HEK293 cells assessed as inhibition of 30 uM glycine-induced current by whole-cell patch clamp experiment; method in brief: as §2
# [5] = molecular target: T2, Glycine receptor subunit alpha-1; test: Activity at human alpha-1-beta-GlyR expressed in HEK293 cells by FMP assay; method in brief: as §1
# [6] = molecular target: T2, Glycine receptor subunit alpha-1; test: Activity at human alpha-1GlyR expressed in HEK293 cells assessed as inhibition of 300 uM glycine-induced current by whole-cell patch clamp experiment
compound,measurement,setting,value
C[C@@H]1C(=O)O[C@H]2[C@H](O)[C@]34[C@@H]5OC(=O)[C@]3(O[C@@H]3OC(=O)[C@H](O)[C@@]34[C@H](C(C)(C)C)[C@H]5O)[C@@]12O [GINKGOLIDE C],IC50,[1],8.2 µM
same,IC50,[2],5.9 µM
same,IC50,[3],4.7 µM
same,IC50,[4],2.4 µM
same,IC50,[5],2.4 µM
same,IC50,[6],1.7 µM
